Data taken from ChEMBL document CHEMBL2163264, “Identification and synthesis of substituted pyrrolo[2,3-d]pyrimidines as novel firefly luciferase inhibitors” (Bioorg Med Chem, 2012).
The source made the active and inactive calls. The calls are words filed in the database; no cut-off is given here.

Columns and labels:
[1] = target: Luciferin 4-monooxygenase (Photinus pyralis) (UniProt P08659); assay: Mixed-type inhibition of Photinus pyralis luciferase using D-luciferin as substrate at 10 uM after 20 mins by bioluminescence assay
Chain of Luciferin 4-monooxygenase (Photinus pyralis) (P08659 whole entry): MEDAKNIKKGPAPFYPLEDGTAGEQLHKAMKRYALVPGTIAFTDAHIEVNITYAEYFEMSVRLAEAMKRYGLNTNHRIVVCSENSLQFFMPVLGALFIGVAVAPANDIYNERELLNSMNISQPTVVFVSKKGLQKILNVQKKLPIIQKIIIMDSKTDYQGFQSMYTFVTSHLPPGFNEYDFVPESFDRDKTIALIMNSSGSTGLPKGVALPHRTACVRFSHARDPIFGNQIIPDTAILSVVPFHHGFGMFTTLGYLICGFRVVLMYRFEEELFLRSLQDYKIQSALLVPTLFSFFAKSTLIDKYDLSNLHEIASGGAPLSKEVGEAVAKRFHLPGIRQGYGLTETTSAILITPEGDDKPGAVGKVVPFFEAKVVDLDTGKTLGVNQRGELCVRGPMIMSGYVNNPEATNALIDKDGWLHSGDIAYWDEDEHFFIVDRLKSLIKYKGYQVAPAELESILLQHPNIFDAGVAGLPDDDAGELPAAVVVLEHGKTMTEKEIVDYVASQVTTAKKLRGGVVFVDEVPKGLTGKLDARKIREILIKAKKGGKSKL

[2] = target: T1, Luciferin 4-monooxygenase (Photinus pyralis, UniProt P08659); assay: Mixed-type inhibition of Photinus pyralis luciferase using D-luciferin as substrate after 20 mins by bioluminescence assay
T1 sequence (P08659 whole entry): as above
Outline: (§1)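 Photinus pyralis firefly luciferase (32 nM) in buffer A (1 M glycine-Tris, 10 mM EDTA, 100 mM MgSO4, pH 7.8) preincubated with inhibitor or buffer 20 min in the dark at room temperature. D-luciferin varied 3.125–200 µM with ATP fixed at 250 µM. Luminescence read. Apparent Km and Vmax from nonlinear Michaelis–Menten fit. Three independent assays in triplicate.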

[3] = target: T1, Luciferin 4-monooxygenase; assay: Mixed-type inhibition of Photinus pyralis luciferase using D-luciferin as substrate after 20 mins by Michaelis-Menten plot; outline: as §1
[4] = target: T1, Luciferin 4-monooxygenase; assay: Competitive inhibition of Photinus pyralis luciferase using 3.125 to 200 uM D-luciferin as substrate after 20 mins by Michaelis-Menten plot in presence of 250 uM ATP; outline: as §1
[5] = target: T1, Luciferin 4-monooxygenase; assay: Uncompetitive inhibition of Photinus pyralis luciferase using 50 uM D-luciferin as substrate after 20 mins by nonlinear regression analysis in presence of 25 to 500 uM ATP
Outline: (§2)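 ATP-dependence kinetics: 32 nM P. pyralis luciferase in pH 7.8 glycine-Tris/EDTA/MgSO4 buffer, preincubated 20 min with inhibitor in the dark at room temperature. ATP varied 25–500 µM with D-luciferin fixed at 50 µM, read by bioluminescence. Double-reciprocal plots were examined. Apparent Km and Vmax came from nonlinear Michaelis–Menten fitting. Three independent assays in triplicate.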

[6] = target: Luciferin 4-monooxygenase (Photinus pyralis) (UniProt P08659); assay: Uncompetitive inhibition of Photinus pyralis luciferase using 50 uM D-luciferin as substrate after 20 mins by Lineweaver-Burk plot in presence of 25 to 500 uM ATP; outline: as §2

NC(=O)Cn1ccc2c(Oc3ccc(N)cc3)ncnc21
inhibition [1]: 21%

CC(C)(C)Cn1ccc2c(Oc3ccc(N)cc3)ncnc21
IC50 [2]: 80 nM

CC(C)=CCn1ccc2c(Oc3ccc(N)cc3)ncnc21
IC50 [2]: 7530 nM

COc1ccc(Cn2ccc3c(Oc4ccc(N)cc4)ncnc32)cc1
inhibition [1]: 26%

C=C(C)Cn1ccc2c(Oc3ccc(N)cc3)ncnc21
IC50 [2]: 120 nM

CC(C)n1ccc2c(Oc3ccccc3N)ncnc21
IC50 [2]: 7300 nM

CNc1ccc(Oc2ncnc3c2ccn3CC(C)(C)C)cc1
IC50 [2]: 70 nM

C=CCn1ccc2c(Oc3ccc(N)cc3)ncnc21
IC50 [2]: 2240 nM

CC(C)n1ccc2c(Oc3cccc(N)c3)ncnc21
IC50 [2]: 14700 nM

Cn1ccc2c(Oc3ccc(N)cc3)ncnc21
inhibition [1]: 48%

CC(C)n1ccc2c(Oc3ccc(N)cc3)ncnc21
Ki [3]: 220 nM
Ki [4]: 1430 nM
Ki [5]: 340 nM
inhibition [6]: Active
IC50 [2]: 360 nM

CCn1ccc2c(Oc3ccc(N)cc3)ncnc21
IC50 [2]: 3510 nM

CC(C)n1ccc2c(Oc3ccc(N)cc3)nc(S(C)(=O)=O)nc21
inhibition [1]: 9%

Nc1ccc(Oc2ncnc3c2ccn3C2CCCC2)cc1
IC50 [2]: 290 nM

CCOC(=O)Cn1ccc2c(Oc3ccc(N)cc3)ncnc21
inhibition [1]: 33%

CC(C)CCn1ccc2c(Oc3ccc(N)cc3)ncnc21
IC50 [2]: 6460 nM

Nc1ccc(Oc2ncnc3[nH]ccc23)cc1
inhibition [1]: 19%

CN(C)c1ccc(Oc2ncnc3c2ccn3CC(C)(C)C)cc1
IC50 [2]: 120 nM

C=C=Cn1ccc2c(Oc3ccc(N)cc3)ncnc21
IC50 [2]: 9430 nM

C=C(C)Cn1ccc2c(Oc3ccc(NC)cc3)ncnc21
IC50 [2]: 60 nM

CC(C)n1ccc2c(Oc3ccc(N)cc3)nc(N)nc21
IC50 [2]: 10800 nM

C=C(C)Cn1ccc2c(Oc3ccc(N(C)C)cc3)ncnc21
IC50 [2]: 90 nM

CNc1ccc(Oc2ncnc3c2ccn3C(C)C)cc1
IC50 [2]: 130 nM

Nc1ccc(Oc2ncnc3c2ccn3Cc2ccc(C(F)(F)F)cc2)cc1
inhibition [1]: 7%

CSc1nc(Oc2ccc(N)cc2)c2ccn(C(C)C)c2n1
inhibition [1]: 31%

Nc1ccc(Oc2ncnc3c2ccn3Cc2ccccc2)cc1
inhibition [1]: 46%

CC(C)Cn1ccc2c(Oc3ccc(N)cc3)ncnc21
IC50 [2]: 310 nM

CC(C)n1ccc2c(Oc3ccc(N(C)C)cc3)ncnc21
IC50 [2]: 180 nM
